Laboratory results from ChEMBL document CHEMBL3421580, “Discovery of autophagy inhibitors with antiproliferative activity in lung and pancreatic cancer cells” (ACS Med Chem Lett, 2015).
Calls of active or inactive are those of the source. The calls are words filed in the database; no cut-off is given here.

Key:
[1] = Ratio of hydroxychloroquine IC50 to compound IC50 for human H460 cells; type: functional
[2] = Antiproliferative activity against human BxPC3 cells after 72 hrs by SRB method; type: functional, cell-based; conditions: BXPC-3, 72 h
In short: (§1)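 SRB growth assay: cells exposed to compounds over a 100-fold concentration range for 72 h, then cell number quantified. IC50 calculated from the curves. Means of at least 3 experiments, each run in triplicate.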

[3] = Ratio of hydroxychloroquine IC50 to compound IC50 for human HCC827 cells; type: functional
[4] = Antiproliferative activity against human H460 cells after 72 hrs by SRB method; type: functional, cell-based; conditions: NCI-H460, 72 h; in short: as §1
[5] = Antiproliferative activity against human HCC827 cells after 72 hrs by SRB method; type: functional, cell-based; conditions: HCC827, 72 h; in short: as §1
BXPC-3 = experiment: Ratio of hydroxychloroquine IC50 to compound IC50 for human BxPC3 cells; type: functional
MDA-MB-231 = experiment: Cytotoxicity against human MDA-MB-231 cells after 72 hrs by MTT assay; type: functional, cell-based; conditions: MDA-MB-231, 72 h, pooled result: one value given for 7 cell lines, strains, targets or settings
NCI-H460 [6] = experiment: Inhibition of autophagy in human H460 cells assessed as increase in LC3-2 level at 10 uM after 24 hrs by immunoblot analysis
NCI-H460 [7] = experiment: Inhibition of autophagy in human H460 cells assessed as increase in punctate LC3 level at 10 uM by immunoblot analysis; type: functional, cell-based; conditions: TDE = time-dependent effect
In short: (§2)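 H460 cells treated 24 h across a concentration series, or with 10 μM compound for varying times, or at 10 μM for 24 h. Cell extracts immunoblotted with anti-LC3 to separate LC3-I from autophagosome-bound LC3-II. Actin probed as loading control.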

NCI-H460 [8] = experiment: Inhibition of autophagy in human H460 cells assessed as increase in punctate LC3 level after 24 hrs by immunoblot analysis; type: functional, cell-based; in short: as §2
NCI-H460 [9] = experiment: Induction of apoptosis in human H460 cells at 25 to 75 uM after 24 hrs by annexin-V staining-based flow cytometry; type: functional, cell-based
In short: (§3)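 Apoptosis in treated H460 cells was detected by binding of APC-conjugated annexin V to surface phosphatidylserine, measured by flow cytometry. Means ± SD of 3 experiments; p < 0.05 taken as significant.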

Homo sapiens = organism: Homo sapiens; experiment: Cmax in human at 1200 mg; type: ADME, organism-based; parameters: dose 1200 mg; conditions: in vivo
NCI-H460 [10] = experiment: Inhibition of autophagy in human H460 cells assessed as increase in p62 level after 24 hrs by immunoblot analysis; type: functional, cell-based
In short: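 H460 cells exposed 24 h to a concentration series. Extracts immunoblotted for p62, with actin as loading control.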

NCI-H3122 = experiment: Inhibition of autophagy in human NCI-H3122 cells assessed as increase in punctate LC3 expression at 25 to 50 uM after 6 hrs by fluorescence microscopic analysis; type: functional, cell-based
In short: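 NCI-H3122 NSCLC cells transfected with a mCherry-EGFP-LC3B tandem reporter, then treated 6 h. Cells fixed and green, red and yellow fluorescent puncta examined by fluorescence microscopy.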

NCI-H460 [11] = experiment: Induction of apoptosis in human H460 cells after 24 hrs by annexin-V staining-based flow cytometry; type: functional, cell-based; in short: as §3
[12] = Inhibition of colony formation in human H460 cells at 6.5 to 100 uM treated for 24 hrs followed by incubation in drug free medium for 10 days by crystal violet staining-based assay relative to hydroxychloroquine; type: functional, NCI-H460
In short: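 H460 cells exposed to drug for 24 h, after which medium was replaced with drug-free medium. Colonies grew for another 10 days and were stained with crystal violet.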

[13] = Cytotoxicity against human C8161 cells after 72 hrs by MTT assay; type: functional, cell-based; conditions: C8161, 72 h
[14] = Cytotoxicity against human 1205 Lu cells after 72 hrs by MTT assay; type: functional, cell-based
HT-29 = experiment: Cytotoxicity against human HT-29 cells after 72 hrs by MTT assay; type: functional, cell-based; conditions: HT-29, 72 h
[15] = Cytotoxicity against human LN229 cells after 72 hrs by MTT assay; type: functional, cell-based; conditions: LN-229, 72 h

Compound | Ratio IC50 [1] | IC50 [2] [µM] | Ratio IC50 [3] | IC50 [4] [µM] | IC50 [5] [µM] | Ratio IC50 (BXPC-3) | also measured
CN(CCNCc1cn(-c2nc3ccccc3[nH]2)nn1)CCNc1ccnc2cc(Cl)ccc12 | 2.1 | 16 | 2.1 | 33 | 32 | 2.1 | 
CCN(CC)CCNc1ccc(C)c2sc3ccccc3c(=O)c12 [LUCANTHONE] |  |  |  |  |  |  | IC50 (MDA-MB-231): 5.7 µM
CN(CCNCc1cn(CCc2c[nH]c3ccccc23)nn1)CCNc1ccnc2cc(Cl)ccc12 | 6 | 7.6 | 6 | 12 | 8.5 | 6 | 
CCN(CCO)CCCC(C)Nc1ccnc2cc(Cl)ccc12 (stereo not given) [HYDROXYCHLOROQUINE] |  | 33 |  | 74 | 65 |  | inhibition (NCI-H460 [6]): Active; inhibition (NCI-H460 [7]): tde; inhibition (NCI-H460 [8]): Dose-dependent effect; Activity (NCI-H460 [9]): Active; Cmax (Homo sapiens): 7 µM; inhibition (NCI-H460 [10]): Dose-dependent effect; inhibition (NCI-H3122): Active
CN(CCNCc1cn(Cc2nc3ccccc3[nH]2)nn1)CCNc1ccnc2cc(Cl)ccc12 |  |  |  | 120 | 164 |  | 
CN(CCNCc1cn(CCCn2nn[nH]c2=O)nn1)CCNc1ccnc2cc(Cl)ccc12 |  |  |  | > 200 | > 200 |  | 
CN(CCNCc1cn(Cc2ccc(Cl)cc2)nn1)CCNc1ccnc2cc(Cl)ccc12 | 7 | 5.8 | 7 | 11 | 7.6 | 7 | inhibition (NCI-H460 [6]): Active; inhibition (NCI-H460 [7]): tde; inhibition (NCI-H460 [8]): Dose-dependent effect; Activity (NCI-H460 [9]): Active; Activity (NCI-H460 [11]): Dose-dependent effect; Ratio [12]: >10; inhibition (NCI-H460 [10]): Dose-dependent effect; inhibition (NCI-H3122): Active
CN(CCNCc1cn(Cc2nc3cc(Cl)ccc3[nH]2)nn1)CCNc1ccnc2cc(Cl)ccc12 |  | 44 |  | 59 | 65 |  | 
CCN(CC)CCCC(C)Nc1ccnc2cc(Cl)ccc12 (stereo not given) [CHLOROQUINE] | 1.2 | 25 | 1.2 | 52 | 76 | 1.2 | IC50 [13]: 3.6 µM; IC50 [14]: 3.6 µM; Activity (NCI-H460 [9]): Active; IC50 (HT-29): 3.6 µM; IC50 [15]: 3.6 µM
CN(CCNc1ccnc2cc(Cl)ccc12)Cc1cn(-c2ccnc3cc(Cl)ccc23)nn1 | 2.7 | 16 | 2.7 | 29 | 18 | 2.7 | 
CN(CCNCc1cn(CCc2ccccc2)nn1)CCNc1ccnc2cc(Cl)ccc12 | 3.2 | 13 | 3.2 | 24 | 15 | 3.2 | 
CN(CCNCc1cn(CCn2c(=O)[nH]c3ccccc3c2=O)nn1)CCNc1ccnc2cc(Cl)ccc12 |  |  |  | 147 | > 200 |  | 
CN(CCNCc1cn(Cc2ccccc2)nn1)CCNc1ccnc2cc(Cl)ccc12 | 3.1 | 9.7 | 3.1 | 32 | 16 | 3.1 | 
CN(CCNCc1cn(C(C)(C)C)nn1)CCNc1ccnc2cc(Cl)ccc12 |  | 39 |  | 79 | 56 |  | 
CN(CCNCc1cn(-c2ccccc2)nn1)CCNc1ccnc2cc(Cl)ccc12 | 2.9 | 10 | 2.9 | 25 | 26 | 2.9 | 
C#CCNCCN(C)CCNc1ccnc2cc(Cl)ccc12 |  |  |  | 69 | 105 |  | 
CN(CCNCc1cn(CCC(=O)Nc2ccccn2)nn1)CCNc1ccnc2cc(Cl)ccc12 |  |  |  | > 200 | > 200 |  | 
Clc1ccc2c(NCCNCc3cn(-c4ccnc5cc(Cl)ccc45)nn3)ccnc2c1 | 3.2 | 14 | 3.2 | 21 | 16 | 3.2 | 
CN(CCNCc1cn(-c2ccccc2Cl)nn1)CCNc1ccnc2cc(Cl)ccc12 | 4 | 11 | 4 | 20 | 12 | 4 | 
CN(CCNCc1cn(CCCO)nn1)CCNc1ccnc2cc(Cl)ccc12 |  |  |  | > 200 | > 200 |  | 
Clc1ccc2c(-n3cc(CNCc4cn(-c5ccnc6cc(Cl)ccc56)nn4)nn3)ccnc2c1 |  | 78 |  | 70 | 72 |  | 
CN(CCNCc1cn(-c2ccnc3cc(Cl)ccc23)nn1)CCNc1ccnc2cc(Cl)ccc12 | 3.9 | 8.8 | 3.9 | 16 | 18 | 3.9 | 
CN(CCNCc1cn(CC(=O)Nc2cccc3ccc(O)cc23)nn1)CCNc1ccnc2cc(Cl)ccc12 |  |  |  | 67 | 86 |  | 
CN(CCNCc1cn(-c2ccc(Cl)cc2)nn1)CCNc1ccnc2cc(Cl)ccc12 | 5.2 | 9.1 | 5.2 | 14 | 9.5 | 5.2 | 
CN(CCNCc1cn(-c2ccc(F)cc2)nn1)CCNc1ccnc2cc(Cl)ccc12 | 2.8 | 12 | 2.8 | 34 | 19 | 2.8 | 
CN(CCNCc1cn(-c2ccc(Br)cc2)nn1)CCNc1ccnc2cc(Cl)ccc12 | 5 | 7.9 | 5 | 15 | 11 | 5 | 
CN(CCNCc1cn(CC(=O)O)nn1)CCNc1ccnc2cc(Cl)ccc12 |  |  |  | > 200 | > 200 |  | 
CN(CCNCc1cn(Cc2ccc(Br)cc2)nn1)CCNc1ccnc2cc(Cl)ccc12 | 5.7 | 8.7 | 5.7 | 12 | 9.3 | 5.7 | 
CN(CCNCc1cn(-c2cccc(Cl)c2)nn1)CCNc1ccnc2cc(Cl)ccc12 | 4.7 | 12 | 4.7 | 17 | 9.4 | 4.7 | 
